Laboratory results as given in ChEMBL document CHEMBL1681705, “Optimisation of ITK inhibitors through successive iterative design cycles” (Bioorg Med Chem Lett, 2011).

Legend:
[1] = molecular target: T1, Ephrin type-A receptor 3 (Homo sapiens) (UniProt P29320); experiment: Inhibition of EphA3 at 1 uM; values are per cent of control
T1 sequence (whole entry): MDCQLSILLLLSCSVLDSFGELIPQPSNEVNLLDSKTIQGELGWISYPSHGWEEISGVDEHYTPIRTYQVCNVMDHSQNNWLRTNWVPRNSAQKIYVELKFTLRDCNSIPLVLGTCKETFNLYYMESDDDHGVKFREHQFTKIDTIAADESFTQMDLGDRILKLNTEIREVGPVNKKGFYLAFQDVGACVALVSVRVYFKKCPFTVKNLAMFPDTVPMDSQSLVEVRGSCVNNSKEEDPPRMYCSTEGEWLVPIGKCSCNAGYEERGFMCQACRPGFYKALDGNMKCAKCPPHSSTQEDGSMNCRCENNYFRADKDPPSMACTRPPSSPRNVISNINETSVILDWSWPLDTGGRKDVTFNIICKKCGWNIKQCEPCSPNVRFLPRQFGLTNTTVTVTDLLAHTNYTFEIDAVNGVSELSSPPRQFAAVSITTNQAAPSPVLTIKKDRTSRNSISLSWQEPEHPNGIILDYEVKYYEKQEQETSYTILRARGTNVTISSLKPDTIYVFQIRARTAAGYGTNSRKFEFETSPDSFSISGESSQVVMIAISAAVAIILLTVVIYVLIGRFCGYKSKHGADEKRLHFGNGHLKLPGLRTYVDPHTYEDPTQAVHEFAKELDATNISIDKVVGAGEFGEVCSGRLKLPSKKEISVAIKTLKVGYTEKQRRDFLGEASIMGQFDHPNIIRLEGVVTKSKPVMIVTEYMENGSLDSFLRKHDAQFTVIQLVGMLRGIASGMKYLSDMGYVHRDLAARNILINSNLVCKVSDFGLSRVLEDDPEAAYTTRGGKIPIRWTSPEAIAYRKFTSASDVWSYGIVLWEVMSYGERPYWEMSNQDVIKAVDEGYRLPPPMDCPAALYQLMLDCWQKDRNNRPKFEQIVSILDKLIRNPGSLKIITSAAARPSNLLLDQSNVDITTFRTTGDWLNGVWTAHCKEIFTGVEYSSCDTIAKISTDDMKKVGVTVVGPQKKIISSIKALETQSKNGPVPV

[2] = molecular target: Mitogen-activated protein kinase 1 (Homo sapiens) (UniProt P28482); experiment: Inhibition of MAPK1 at 0.1 uM; values are per cent of control
[3] = molecular target: Receptor-type tyrosine-protein kinase FLT3 (Homo sapiens) (UniProt P36888); experiment: Inhibition of Flt3 at 1 uM; values are per cent of control
[4] = molecular target: T2, Serine/threonine-protein kinase STK11 (Homo sapiens) (UniProt Q15831); experiment: Inhibition of LKB1 at 1 uM; values are per cent of control
T2 sequence (whole entry): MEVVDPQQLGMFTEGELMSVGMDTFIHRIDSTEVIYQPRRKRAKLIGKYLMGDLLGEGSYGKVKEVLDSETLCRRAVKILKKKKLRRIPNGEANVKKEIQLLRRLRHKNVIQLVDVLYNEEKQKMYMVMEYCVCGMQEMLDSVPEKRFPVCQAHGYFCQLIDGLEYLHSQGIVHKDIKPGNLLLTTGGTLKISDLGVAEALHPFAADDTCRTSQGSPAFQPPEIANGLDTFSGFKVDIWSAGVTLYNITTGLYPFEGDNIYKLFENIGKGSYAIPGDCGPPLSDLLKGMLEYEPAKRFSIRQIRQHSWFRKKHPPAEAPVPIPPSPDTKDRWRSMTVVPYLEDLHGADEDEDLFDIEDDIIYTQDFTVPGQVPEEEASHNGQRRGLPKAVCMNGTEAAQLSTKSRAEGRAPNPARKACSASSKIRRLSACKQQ

[5] = molecular target: T3, Serine/threonine-protein kinase Nek2 (Homo sapiens) (UniProt P51955); experiment: Inhibition of NEK2 at 0.1 uM; values are per cent of control
T3 sequence (whole entry): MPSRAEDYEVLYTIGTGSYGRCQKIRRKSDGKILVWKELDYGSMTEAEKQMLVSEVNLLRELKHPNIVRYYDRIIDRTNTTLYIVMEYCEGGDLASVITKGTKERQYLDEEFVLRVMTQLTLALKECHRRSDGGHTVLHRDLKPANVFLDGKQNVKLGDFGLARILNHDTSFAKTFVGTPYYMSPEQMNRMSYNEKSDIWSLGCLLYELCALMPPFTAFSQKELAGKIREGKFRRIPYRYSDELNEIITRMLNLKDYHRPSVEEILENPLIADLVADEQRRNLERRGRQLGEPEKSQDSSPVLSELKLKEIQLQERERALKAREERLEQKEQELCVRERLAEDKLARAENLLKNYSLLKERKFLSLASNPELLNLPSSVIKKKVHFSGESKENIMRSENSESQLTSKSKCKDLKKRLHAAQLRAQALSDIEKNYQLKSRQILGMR

[6] = molecular target: Tyrosine-protein kinase Fyn (Homo sapiens) (UniProt P06241); experiment: Inhibition of Fyn at 1 uM
Procedure, shortened: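 Single-point profiling in a panel of 108 kinases. Each selected inhibitor was tested at two concentrations, 0.1 and 1.0 micromolar. Values are reported as inhibition at each concentration.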

[7] = molecular target: T4, Serine/threonine-protein kinase Sgk1 (Homo sapiens) (UniProt O00141); experiment: Inhibition of SGK at 1 uM; values are per cent of control
T4 sequence (whole entry): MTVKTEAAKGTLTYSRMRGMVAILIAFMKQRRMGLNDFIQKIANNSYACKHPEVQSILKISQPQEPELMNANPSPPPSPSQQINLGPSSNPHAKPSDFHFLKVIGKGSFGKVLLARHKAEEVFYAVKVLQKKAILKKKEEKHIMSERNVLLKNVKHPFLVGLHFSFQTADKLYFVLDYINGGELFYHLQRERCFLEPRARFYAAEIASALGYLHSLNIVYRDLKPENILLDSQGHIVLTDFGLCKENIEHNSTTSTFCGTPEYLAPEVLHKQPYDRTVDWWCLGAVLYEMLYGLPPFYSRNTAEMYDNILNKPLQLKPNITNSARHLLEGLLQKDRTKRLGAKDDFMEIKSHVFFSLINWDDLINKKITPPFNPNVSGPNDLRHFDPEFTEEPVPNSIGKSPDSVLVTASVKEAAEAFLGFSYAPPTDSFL

[8] = molecular target: RAC-alpha serine/threonine-protein kinase (Homo sapiens) (UniProt P31749); experiment: Inhibition of PKBalpha at 0.1 uM; values are per cent of control
Chain of RAC-alpha serine/threonine-protein kinase (Homo sapiens) (P31749 whole entry): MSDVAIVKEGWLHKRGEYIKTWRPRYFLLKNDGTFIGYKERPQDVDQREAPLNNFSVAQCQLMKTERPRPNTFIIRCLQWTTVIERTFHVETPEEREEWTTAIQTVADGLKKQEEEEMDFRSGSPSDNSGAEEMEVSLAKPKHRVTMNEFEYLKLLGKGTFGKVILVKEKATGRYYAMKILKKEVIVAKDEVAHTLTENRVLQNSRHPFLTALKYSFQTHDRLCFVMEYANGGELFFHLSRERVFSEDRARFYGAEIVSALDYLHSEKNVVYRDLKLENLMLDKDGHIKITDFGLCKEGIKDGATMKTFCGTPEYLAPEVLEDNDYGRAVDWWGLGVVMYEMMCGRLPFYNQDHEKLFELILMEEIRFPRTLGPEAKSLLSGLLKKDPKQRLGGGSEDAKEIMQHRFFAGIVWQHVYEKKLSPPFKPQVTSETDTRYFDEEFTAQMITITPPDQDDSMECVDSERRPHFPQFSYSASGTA

Chain of Mitogen-activated protein kinase 1 (Homo sapiens) (P28482 whole entry): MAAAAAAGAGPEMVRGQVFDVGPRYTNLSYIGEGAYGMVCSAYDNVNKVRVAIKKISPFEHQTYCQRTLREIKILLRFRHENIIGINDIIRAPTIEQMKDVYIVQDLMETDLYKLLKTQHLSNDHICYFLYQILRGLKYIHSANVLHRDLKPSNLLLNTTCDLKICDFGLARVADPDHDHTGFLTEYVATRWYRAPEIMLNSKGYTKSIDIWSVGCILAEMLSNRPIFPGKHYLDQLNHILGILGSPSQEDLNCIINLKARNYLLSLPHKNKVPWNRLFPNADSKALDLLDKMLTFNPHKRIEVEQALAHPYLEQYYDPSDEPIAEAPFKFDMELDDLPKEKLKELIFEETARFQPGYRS
Chain of Receptor-type tyrosine-protein kinase FLT3 (Homo sapiens) (P36888 whole entry): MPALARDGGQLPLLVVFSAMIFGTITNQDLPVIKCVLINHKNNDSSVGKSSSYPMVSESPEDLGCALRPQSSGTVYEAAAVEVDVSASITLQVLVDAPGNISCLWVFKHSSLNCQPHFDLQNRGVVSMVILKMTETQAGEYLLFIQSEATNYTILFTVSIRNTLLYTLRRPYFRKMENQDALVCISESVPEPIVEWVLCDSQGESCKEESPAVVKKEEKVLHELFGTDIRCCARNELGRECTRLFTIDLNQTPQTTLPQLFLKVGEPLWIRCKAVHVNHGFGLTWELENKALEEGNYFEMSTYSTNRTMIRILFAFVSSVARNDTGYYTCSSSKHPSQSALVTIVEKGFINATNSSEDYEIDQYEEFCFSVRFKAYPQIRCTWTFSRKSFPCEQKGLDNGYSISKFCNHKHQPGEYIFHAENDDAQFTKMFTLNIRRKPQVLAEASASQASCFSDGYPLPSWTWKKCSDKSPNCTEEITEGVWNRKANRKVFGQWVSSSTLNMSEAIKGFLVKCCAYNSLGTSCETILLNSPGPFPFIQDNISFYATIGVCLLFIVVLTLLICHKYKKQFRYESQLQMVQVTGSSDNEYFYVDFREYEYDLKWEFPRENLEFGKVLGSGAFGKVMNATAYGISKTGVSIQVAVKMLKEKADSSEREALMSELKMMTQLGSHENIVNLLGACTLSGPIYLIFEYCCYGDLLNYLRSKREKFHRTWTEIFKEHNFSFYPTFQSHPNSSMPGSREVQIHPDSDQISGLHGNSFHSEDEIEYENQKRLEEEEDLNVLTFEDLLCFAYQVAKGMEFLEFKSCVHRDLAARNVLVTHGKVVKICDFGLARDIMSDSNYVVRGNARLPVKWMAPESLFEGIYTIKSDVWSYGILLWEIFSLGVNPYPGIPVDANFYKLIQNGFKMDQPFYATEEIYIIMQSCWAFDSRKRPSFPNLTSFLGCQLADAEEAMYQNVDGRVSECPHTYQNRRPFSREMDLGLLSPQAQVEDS
Chain of Tyrosine-protein kinase Fyn (Homo sapiens) (P06241 2-537 limits assumed): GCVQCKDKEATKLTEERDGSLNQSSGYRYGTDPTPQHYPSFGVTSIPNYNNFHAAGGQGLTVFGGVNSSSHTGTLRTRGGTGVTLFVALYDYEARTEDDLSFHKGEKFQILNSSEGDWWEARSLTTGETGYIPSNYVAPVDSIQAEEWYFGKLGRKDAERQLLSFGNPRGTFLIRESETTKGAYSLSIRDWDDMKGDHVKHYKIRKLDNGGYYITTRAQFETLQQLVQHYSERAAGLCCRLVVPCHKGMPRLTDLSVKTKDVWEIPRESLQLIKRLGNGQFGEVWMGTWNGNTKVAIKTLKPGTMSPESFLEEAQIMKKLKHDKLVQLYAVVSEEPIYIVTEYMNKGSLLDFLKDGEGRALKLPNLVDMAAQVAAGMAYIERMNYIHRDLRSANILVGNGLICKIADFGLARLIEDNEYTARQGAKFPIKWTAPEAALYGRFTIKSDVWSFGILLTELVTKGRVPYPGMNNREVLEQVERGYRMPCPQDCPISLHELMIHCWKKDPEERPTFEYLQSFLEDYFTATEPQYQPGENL

residual activity [1] [%]	residual activity [2] [%]	residual activity [3] [%]	residual activity [4] [%]	residual activity [5] [%]	inhibition [6] [%]	residual activity [7] [%]	residual activity [8] [%]	SMILES
29	85	10	98	79	0	32	95	Cc1ccc2cc(-c3n[nH]c4ccc(NC5CCNC5)cc34)[nH]c2c1 (stereo unspecified)
14	88	0	101	91	4	97	96	Cc1ccc2cc(-c3n[nH]c4ccc(NC5CCN(Cc6ccccc6)CC5)cc34)[nH]c2c1
